The full list was thinned out, with hits kept by preference.
H69AR inhibit = proliferation blockers of H69AR lung cancer cells, primary screen, cell-based, human, 86K library. actives 6% (n = 85,000). viability, % at 10 µM. H69AR lung tumor viability, ATP luminescence, 72 h; hits give low values;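 active = viability at or below 40%; inactive = viability above 40%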;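 note: multidrug resistant small cell line overexpressing MRP-1 efflux transporter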
bCat KO growth = primary screen for growth suppressors in beta-catenin knockout HCT116 cells (colon tumor, human). viability, % at 10 µM. HCT116 beta-catenin knockout viability, CellTiter-Glo, 60 h; hits give low values. actives 1.5% (n = 140,000). AID 818, 2007;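 active = viability at or under a set limit, the compound median less 4 SD, cut at about 6% in these data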
Fibroblast inh = antiproliferative effect on LL 47 fibroblasts – human, LL 47 cells, CellTiter-Glo luminescence, primary screen; LL 47 human lung fibroblast viability, ATP luminescence; hits give low values; viability, % at 10 µM; actives 1.1% (n = 85,000); AID 719, 2007;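 active = viability at or below 50% in the single dose screen; inactive = viability above 50%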;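 note: compound exposure lasted 72 h before the ATP readout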
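material = human LL 47 lung fibroblast cells | dosing = compounds added from tenfold dosing solution, 0.1% DMSO final | timing = overnight cell rest, 72 h compound treatment at 37 °C | measured by = CellTiter-Glo luminescence measuring cellular ATP | evaluation = % viability versus median cells-only luminescence | control set = cell-only wells, no compound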
PTEN del growth = growth suppression of PTEN-null HCT116, primary screen, cell-based, CellTiter-Glo; actives 1.2% (n = 140,000); HCT116 PTEN-null viability, 60 h; hits give low values; viability, % at 10 µM; AID 827, 2007;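 active = viability at or below a set limit, 4 SD under the median of all tested compounds, cut at about 3.7% in these data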;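 note: PTEN knockout HCT116 line with beta catenin targeted HCT116 as companion control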
HUVEC inhibit = inhibitors of HUVEC proliferation, primary screen, cell-based, 384-well | CellTiter-Glo luminescence, 72 h; hits give low values | viability, % at 10 µM (by protocol) | actives 1.1% (n = 86,000) | AID 648, 2007;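 active = viability at or below 30%; inactive = viability above 30%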
Of the large screens only hits and unclear results are named; the others gave an inactive call.

COc1ccccc1/C=C/C(=O)c1ccc(Cl)cc1	none (no result: H69AR inhibit, Fibroblast inh, HUVEC inhibit)
O=C(Nc1cc(S(=O)(=O)N2CCCCC2)ccc1O)c1ccccc1NS(=O)(=O)c1ccc(F)c(F)c1	none (no result: H69AR inhibit, Fibroblast inh, HUVEC inhibit)
Fc1ccc(-c2nc3n(n2)Cc2ccccc2-3)cc1	H69AR inhibit 37
C=CC(=O)N1c2ccccc2Sc2ccc(NC(=O)OCC)cc21	H69AR inhibit 26
O=C(Nc1ccc2nc(-c3ccc(Br)o3)[nH]c2c1)c1cccs1	H69AR inhibit 38
CC(C)CC(=O)N1CCN(Cc2ccc3c(c2)OCO3)CC1	none
O=C(CSc1cccc2cccnc12)N1CCCC1	H69AR inhibit 0.0, Fibroblast inh 18
CCOc1cc(-c2noc(N)c2C(=O)OC)cc(OCC)c1OCC	H69AR inhibit 23
COc1ccc(NC(=O)c2ccccc2NC(=O)COc2ccccc2)cc1	none
Cc1ccc2nc(NNC(=O)c3ccc(S(=O)(=O)N4CCc5ccccc5C4)cc3)sc2c1	bCat KO growth 3.8 (no result: H69AR inhibit, Fibroblast inh, HUVEC inhibit)
CC1CC(C)CN(C(=O)Cn2c(-c3nonc3N)nc3ccccc32)C1 (centres undefined)	none
CCNc1nc(NCC)n2c(SCC(=O)Nc3ccc(C(F)(F)F)cc3[N+](=O)[O-])nnc2n1	none (no result: H69AR inhibit, Fibroblast inh, HUVEC inhibit)
Cc1ccc(C(NC(=O)N2CCOCC2)=C(Cl)Cl)cc1F	H69AR inhibit 8.7, bCat KO growth 3.4, PTEN del growth 1.4
COc1ccc(CCNC(=O)c2cc(C(=O)c3cc(C)ccc3O)cn(CCc3ccc(OC)cc3)c2=O)cc1	none (no result: H69AR inhibit, Fibroblast inh, HUVEC inhibit)
CCOC(=O)c1c(Nc2ccc(Cl)cc2)sc(/C=C2\C=Nc3ccccc32)c1O	H69AR inhibit 2.7, Fibroblast inh 46, HUVEC inhibit 12
COc1nc(Nc2ccc(O)cc2)nc(OC(C(F)(F)F)C(F)(F)F)n1	none
O=C(Nc1ccc(-c2nc3ccccc3[nH]2)cc1)c1ccc2c(c1)OCO2	bCat KO growth 2.6, PTEN del growth 2.5 (no result: H69AR inhibit, Fibroblast inh, HUVEC inhibit)
CC1=NN(c2ccccc2)C(=O)/C1=C/C=C/c1ccccc1	bCat KO growth 3.4, PTEN del growth 3.2 (no result: H69AR inhibit, Fibroblast inh, HUVEC inhibit)
COc1ccc(OC)c(/C=C/C(=O)c2ccc(Cl)cc2)c1	bCat KO growth 2.9, PTEN del growth 3.1 (no result: H69AR inhibit, Fibroblast inh, HUVEC inhibit)
CCOc1ccccc1/C=C(/NC(=O)c1ccccc1)C(=O)NC(C)c1ccccc1 (centres undefined)	none (no result: H69AR inhibit, Fibroblast inh, HUVEC inhibit)
CC1(C)Cc2nc3sc4c(SCC(=O)NCc5ccccc5)ncnc4c3cc2CO1	H69AR inhibit 0.7 (no result: PTEN del growth)
CCn1c(C)nc2cc(C(=O)n3cc(C(=O)c4ccccc4O)cn3)ccc21	none (no result: H69AR inhibit, Fibroblast inh, HUVEC inhibit)
COc1ccc(Oc2ccc(/C=C/C(=O)c3cccc(OC)c3)cc2[N+](=O)[O-])cc1	bCat KO growth 2.0, PTEN del growth 1.9 (no result: H69AR inhibit, Fibroblast inh, HUVEC inhibit)
CC(C)[C@H](NC(=O)c1cccc(S(=O)(=O)N2CCOCC2)c1)C(=O)Nc1nc2ccccc2s1	none (no result: H69AR inhibit, Fibroblast inh, HUVEC inhibit)
CCc1nnc2n1N=C(c1ccc(OC)cc1)CS2	H69AR inhibit 19
N#CC1=C2SCC(O)(c3ccccc3)N2C(=O)CC1c1ccccc1F (centres undefined)	H69AR inhibit 15
CC(C)CCn1c(-c2nonc2N)nc2ccccc21	H69AR inhibit 11
Nc1ccccc1Nc1cc(-c2cccc(Cl)c2)nn1-c1ccccc1	none (no result: H69AR inhibit, Fibroblast inh, HUVEC inhibit)
Cc1ccc(O)c(N=NC2=C(O)CC(C)(C)CC2=O)c1	bCat KO growth 4.4 (no result: H69AR inhibit, Fibroblast inh, HUVEC inhibit)
Cc1sc2nc(-c3cccs3)nc(N3CCCN(C)CC3)c2c1C	H69AR inhibit 24, HUVEC inhibit 21 (no result: bCat KO growth, PTEN del growth)
Nc1ccc(C(=O)OCC(=O)Nc2cc([N+](=O)[O-])ccc2F)cc1	none (no result: H69AR inhibit, Fibroblast inh, HUVEC inhibit)
CCCCn1c(N)nc2ccccc21	none
Cc1noc(C)c1COc1ccc(C(=O)OCC(=O)Nc2cccc(S(=O)(=O)N3CCOCC3)c2)cc1	none (no result: H69AR inhibit, Fibroblast inh, HUVEC inhibit)
COc1cc2c(cc1Cl)/C(=C\CCN(C)C)c1ccccc1S2	none (no result: H69AR inhibit, Fibroblast inh, HUVEC inhibit)
COc1ccc(O)c(-c2cc(-c3cccc(Br)c3)n[nH]2)c1	H69AR inhibit 36
Cc1ccc2[nH]c3c(c2c1)CCCC3=O	HUVEC inhibit 27
CCOC(=O)c1c(CN2CCN(CCO)CC2)n(C)c2cc(Br)c(OC)cc12	H69AR inhibit 16
Cc1nc(NCCc2ccccc2F)c(C#N)c(C)c1[N+](=O)[O-]	none (no result: H69AR inhibit, Fibroblast inh, HUVEC inhibit)
O=C(COc1ccccc1CNCc1ccccc1)Nc1ccccc1	none
CC(=O)O[C@@]12CO[C@@H]1C[C@H](O)[C@@]1(C)C(=O)[C@H](O)C3=C(C)[C@@H](OC(=O)[C@H](O)[C@@H](NC(=O)OC(C)(C)C)c4ccccc4)C[C@](O)([C@@H](OC(=O)c4ccccc4)[C@H]21)C3(C)C	H69AR inhibit 23 (no result: bCat KO growth, PTEN del growth)
O=C(NC1CCCCC1)N(Cc1cc2cc3c(cc2[nH]c1=O)OCCO3)C1CCCCC1	H69AR inhibit 35.6
Cc1ccc(Cn2c(=N)n(CC(O)COc3ccccc3)c3ccccc32)cc1 (centres undefined)	H69AR inhibit -0.1, bCat KO growth 0.5, Fibroblast inh 22, PTEN del growth 0.5, HUVEC inhibit 2.7
CCOC(=O)C(C)S(=O)(=O)c1ccc(C(F)(F)F)cn1 (centres undefined)	none (no result: H69AR inhibit, Fibroblast inh, HUVEC inhibit)
CCCCCCn1c(COc2ccccc2F)nnc1SCC(=O)N1c2ccccc2NC(=O)C1(C)C	H69AR inhibit 0.8, bCat KO growth 1.2, PTEN del growth 1.1
O=C(COC(=O)c1cc(=O)[nH]c(=O)[nH]1)NCc1ccccc1	none (no result: H69AR inhibit, Fibroblast inh, HUVEC inhibit)
Cc1cc(=O)n2[nH]c(C)c(-c3ccc(Cl)cc3)c2n1	H69AR inhibit 36.1
CCCCNc1nc(N(C)c2ccccc2)nc(-n2ccnc2)n1	H69AR inhibit 33
CCOC(=O)C1=C(c2ccccc2)O/C(=C(/C#N)C(F)(F)F)S1	H69AR inhibit 1.7, Fibroblast inh 2.5, HUVEC inhibit 10
Cc1nc(-c2ccccc2)nc2[nH]c(-c3ccccc3)cc(=O)c12	H69AR inhibit 15
Cc1ccc(CN=Cc2[nH]c3ccc(Br)c(Cl)c3c2O)cc1	H69AR inhibit 33
COc1ccccc1CNC(=O)C(CCSC)NC(=O)C1CCC(C)CC1 (centres undefined)	none (no result: H69AR inhibit, Fibroblast inh, HUVEC inhibit)
O=C(N/N=C/c1ccc(-c2ccccc2C(=O)O)o1)c1cccs1	none (no result: H69AR inhibit, Fibroblast inh, HUVEC inhibit)
Cc1ccc(S(=O)(=O)Nc2cccc3ncccc23)s1	bCat KO growth 1.5, PTEN del growth 1.5 (no result: H69AR inhibit, Fibroblast inh, HUVEC inhibit)
Cc1ccc2[nH]c3c(c2c1)CCc1cn[nH]c1-3	H69AR inhibit 39
CCNc1nc(NCC)nc(N(C)N)n1	none (no result: H69AR inhibit, Fibroblast inh, HUVEC inhibit)
COc1ccc(OC)c(S(=O)(=O)Nc2cccc(F)c2)c1	none
Nc1nc(Nc2cccc(F)c2)nc2ccccc12	H69AR inhibit 36 (no result: Fibroblast inh)
COCCNC(=O)CSc1nc2ccc(N3CCOCC3)cc2c(=O)n1CCc1ccccc1	none
CCOc1cc(CNc2ccc(O)cc2)ccc1OCc1ccc(Cl)cc1Cl	none (no result: H69AR inhibit, Fibroblast inh, HUVEC inhibit)
COc1ccc(-c2nc3c4c(ncn3n2)-c2ccccc2CC42CCCC2)cc1	none (no result: H69AR inhibit, Fibroblast inh, HUVEC inhibit)

High-throughput results (PubChem)
